Test results: ChEMBL document CHEMBL1151751, “Bisphosphonate inhibition of a Plasmodium farnesyl diphosphate synthase and a general method for predicting cell-based activity from enzyme data” (J Med Chem, 2008)

Experiments:
[1] = Inhibition of Plasmodium vivax FPPS expressed in Escherichia coli BL21 by spectrophotometric assay
Outline: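 Recombinant enzyme from lysed cells (lysozyme, nuclease, protease inhibitors), purified on Ni-NTA resin. The GPP + IPP condensation was followed at room temperature by a continuous spectrophotometric phosphate-release assay in 25 mM Hepes, 2.5 mM MgCl₂, pH 7.4. Inhibitors were preincubated with enzyme for 30 min at room temperature. IC50 was obtained by fitting the dose–response curve.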

[2] = system: Plasmodium falciparum; assay: Growth inhibition of Plasmodium falciparum; type: functional, organism-based
[3] = system: Plasmodium berghei; assay: Antiparasitic activity against Plasmodium berghei ANKA infected BALB/c mice (Mus musculus) as reduced parasitaemia; type: functional; set-up: scale not given: the % may be the effect or the level left

| SMILES | IC50 [1] [µM] | pIC50 [1] | IC50 ([2]; read-out: pIC50 (converted)) [µM] | IC50 ([2]; read-out: IC50) [µM] | Activity [3] [%] |
| --- | --- | --- | --- | --- | --- |
| CCCC(O)(P(=O)(O)O)P(=O)(O)O | 0.78 | 6.1 | 126 | – | – |
| O=P(O)(O)C(Nc1ccc(Cl)cn1)P(=O)(O)O | – | – | 10 | – | – |
| O=P(O)(O)C(O)(CSc1ccncc1)P(=O)(O)O | 1.2 | 5.9 | – | – | – |
| CCCCCN(C)CCC(O)(P(=O)(O)O)P(=O)(O)O [IBANDRONIC ACID] | 0.92 | 6 | 79.4 | 74 | – |
| CN(CCCc1ccccc1)CCC(O)(P(=O)(O)O)P(=O)(O)O | 0.45 | 6.3 | 25.1 | – | – |
| CN(CCc1ccccc1)CCC(O)(P(=O)(O)O)P(=O)(O)O | 0.4 | 6.4 | 31.6 | – | – |
| O=P(O)(O)C(O)(Cc1cccc(C(F)(F)F)c1)P(=O)(O)O | 0.68 | 6.2 | 3.98 | 3.8 | – |
| CCCCCCCCNC(P(=O)(O)O)P(=O)(O)O [(OCTYLAMINO)METHYLENEDIPHOSPHONIC ACID] | 0.49 | 6.3 | 12.6 | 12 | – |
| O=P(O)(O)C(O)(Cc1ccccn1)P(=O)(O)O | 0.9 | 6 | 200 | 220 | – |
| O=P(O)(O)C(O)(Cc1cccc(Br)c1)P(=O)(O)O | 0.88 | 6.1 | 20 | 22 | – |
| O=P(O)(O)C(CNc1ccccn1)P(=O)(O)O | 0.82 | 6.1 | 25.1 | 28 | – |
| Cc1ccc(C)c(COc2ccc(C)nc2NC(P(=O)(O)O)P(=O)(O)O)c1 | 98 | 4 | 200 | 200 | – |
| CCCCCCCCCNC(P(=O)(O)O)P(=O)(O)O [(NONYLAMINO)METHYLENEDIPHOSPHONIC ACID] | 5.2 | 5.3 | 100 | – | 80 |
| O=P(O)(O)C(Nc1nccs1)P(=O)(O)O | 0.71 | 6.1 | 126 | 120 | – |
| CCCCCCCCCCCCCC(O)(P(=O)(O)O)P(=O)(O)O | 4.1 | 5.4 | 2 | – | – |
| CN(CCCCc1ccccc1)CCC(O)(P(=O)(O)O)P(=O)(O)O | – | – | 3.16 | – | – |
| O=P(O)(O)C(O)(Cc1ccccc1)P(=O)(O)O | – | – | 10 | 11 | – |
| O=P(O)(O)C(O)(Cc1cccc(Cl)c1)P(=O)(O)O | 0.63 | 6.2 | 3.98 | 4.3 | – |
| O=P([O-])(O)C(O)(CC1=[n+]2ccccc2=NC1)P(=O)(O)O (stereo not given) | – | – | 100 | 90 | – |
| Cc1cccc(CC(O)(P(=O)(O)O)P(=O)(O)O)c1 | 2.3 | 5.6 | 25.1 | 23 | – |
| O=P(O)(O)C(O)(Cn1ccnc1)P(=O)(O)O [ZOLEDRONIC ACID] | – | – | 158 | – | – |
| O=P(O)(O)C(O)(Cc1cccc(F)c1)P(=O)(O)O | 0.63 | 6.2 | 6.31 | 6.4 | – |
| CN(Cc1ccccc1)C(P(=O)(O)O)P(=O)(O)O | 0.87 | 6.1 | 200 | 180 | – |
| CCCCCCC(O)(P(=O)(O)O)P(=O)(O)O | 0.63 | 6.2 | 1.26 | 1.4 | – |
| CCCCCCCCCC(O)(P(=O)(O)O)P(=O)(O)O | 0.71 | 6.1 | – | – | 80 |
